The values that follow come from ChEMBL document CHEMBL4138193, “Novel indole and triazole based hybrid molecules exhibit potent anti-adipogenic and antidyslipidemic activity by activating Wnt3a/β-catenin pathway” (Eur J Med Chem, 2018).

In data set [1] the test system is Syrian golden hamster. The experiment in a line: Anti-dyslipidemic activity in high fat diet-induced dyslipidemia Syrian Golden hamster model assessed as decrease in serum ALT levels at 100 mg/kg, po administered for 1 week followed by overnight fasting post last dose by clinical bio-analyzer analysis. The class given is functional, organism-based. The following applies: Mesocricetus auratus. Put shortly: (§1)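 Male Syrian golden hamsters (8–10 wk, 100–120 g), 4 per group, given 45% kcal HFD for 4 days, then 100 mg/kg p.o. in 0.5% NaCMC daily for one week alongside HFD. Blood taken from retro-orbital plexus after overnight fast. TG, HDL, LDL, ALT, AST measured on a clinical bio-analyzer and NEFA by kit. Mean ± SEM, one-way ANOVA with Bonferroni.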

For data set [2], the species on record is Mus musculus. The experiment in a line: Activation of Wnt3a/beta-catenin in mouse 3T3L1 cells assessed as down-regulation of AP2 expression at 20 uM after 2 to 6 days in presence of FH353 by Western blot analysis.
The species named for data set [3] is Mus musculus. In words: Activation of Wnt3a/beta-catenin in mouse 3T3L1 cells assessed as down-regulation of cyclinD3 expression at 20 uM after 16 to 24 hrs in presence of FH353 by Western blot analysis. The class given is cell-based. In short, it runs like this:
(§2)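 Confluent 3T3-L1 cells given differentiation media (IBMX/insulin/dexamethasone) with 20 µM compound, with or without the β-catenin/TCF inhibitor FH353 (10 µM). Proteins isolated at 16 and 24 h and Western blotted after SDS-PAGE and nitrocellulose transfer. Blocking in 5% milk/TBS-T, primary antibody overnight at 4 °C, chemiluminescent detection, β-actin control, three independent experiments.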

Data set [4] is filed under the species Mus musculus. The experiment in a line: Activation of Wnt3a/beta-catenin in mouse 3T3L1 cells assessed as down-regulation of cyclinE expression at 20 uM after 16 to 24 hrs by Western blot analysis. It is filed as cell-based.
For data set [5], the system named is 3T3-L1. The experiment in a line: Anti-adipogenic activity in mouse 3T3L1 cells assessed as reduction in lipid accumulation at 20 uM measured up to 7 days by Oil Red O staining based leica microscopy. It is filed as functional, cell-based. In short, it runs like this:
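3T3-L1 or C3H10T1/2 cells given 20 µM compound in differentiation media for varied time periods, then stained with Oil red O. Imaged by microscopy at 10x, representative of three independent experiments.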

For data set [6], the species on record is Mus musculus. The experiment in a line: Activation of Wnt3a/beta-catenin in differentiated mouse 3T3L1 cells assessed as down-regulation of FAS protein expression at 20 uM after 16 to 24 hrs by Western blot analysis. Put shortly: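 3T3-L1 preadipocytes grown to confluence in high-glucose DMEM/10% FBS, then given differentiation media (0.5 mM IBMX, 5 µg/ml insulin, 250 nM dexamethasone) with or without 20 µM compound. Protein isolated at set time points, lysed with protease/phosphatase inhibitors, BCA-quantified, resolved by 8–12% SDS-PAGE, immunoblotted with ECL detection. β-actin loading control, densitometry normalized to actin, n=3.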

The subject of data set [7] is Syrian golden hamster. The experiment in a line: Anti-atherosclerotic activity in high fat diet-induced dyslipidemia Syrian Golden hamster model assessed as reduction in atherogenic index by measuring serum triglycerides to HDL ratio at 100 mg/kg, po administered for 1 week followed by overnight fasting post last dose by clinical bio-analyzer analysis. The following applies: Mesocricetus auratus. It is filed as functional, organism-based. Put shortly: as §1

For data set [8], the species on record is Mus musculus. In words: Activation of Wnt3a/beta-catenin in mouse 3T3L1 cells assessed as induction of LEF1 expression at 20 uM after 16 to 24 hrs by Western blot analysis. It is filed as cell-based.
Data set [9] deals with Syrian golden hamster. In words: Anti-dyslipidemic activity in high fat diet-induced dyslipidemia Syrian Golden hamster model assessed as reduction in serum total cholesterol levels at 100 mg/kg, po administered for 1 week followed by overnight fasting post last dose by clinical bio-analyzer analysis. It is filed as functional, organism-based. The following applies: Mesocricetus auratus. In short, it runs like this: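 Male Syrian Golden hamsters (8-10 weeks, 100-120 g), 4 per group, given 45% kCal high fat diet for 4 days, then HFD plus oral dosing in 0.5% w/v NaCMC for one week. After an overnight fast, blood was taken from the retro-orbital plexus under anesthesia and serum was analysed on a clinical bio-analyzer. Mean ± SEM; one-way ANOVA with Bonferroni post-test.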

The species named for data set [10] is Mus musculus. In words: Activation of Wnt3a/beta-catenin in mouse 3T3L1 cells assessed as induction of TCF1 expression at 20 uM after 16 to 24 hrs in presence of beta-catenin/TCF complex inhibitor FH353 by Western blot analysis. It is filed as cell-based. In short, it runs like this:
as §2

Data set [11] deals with 3T3-L1. The experiment in a line: Anti-adipogenic activity in mouse 3T3L1 cells assessed as reduction in lipid accumulation at early differentiation stage at 20 uM measured up to 3 days by Oil Red O absorbance method. The class given is functional, cell-based. Put shortly:
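3T3-L1 or C3H10T1/2 cells given 20 µM compound with differentiation media for different time periods. Oil red O stain extracted from accumulated lipid with isopropanol and absorbance read at 492 nm. n=3, mean ± SD, Student t test against MDI+ group.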

Data set [12] has as its system Syrian golden hamster. The experiment in a line: Anti-dyslipidemic activity in high fat diet-induced dyslipidemia Syrian Golden hamster model assessed as decrease in serum AST levels at 100 mg/kg, po administered for 1 week followed by overnight fasting post last dose by clinical bio-analyzer analysis. It is filed as functional, organism-based. As to conditions: Mesocricetus auratus. In short, it runs like this:
as §1

Data set [13] concerns Syrian golden hamster. In words: Induction of reverse cholestrol transport in high fat diet-induced dyslipidemia Syrian Golden hamster model assessed as increase in LCAT mRNA expression in liver at 100 mg/kg, po administered for 1 week by qRT-PCR analysis. It is filed as functional, organism-based. As to conditions: Mesocricetus auratus.
The subject of data set [14] is Syrian golden hamster. In words: Induction of reverse cholestrol transport in high fat diet-induced dyslipidemia Syrian Golden hamster model assessed as reduction in liver weight at 100 mg/kg, po administered for 1 week. The class given is functional, organism-based. The following applies: Mesocricetus auratus. In short, it runs like this: (§3)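 Male Syrian Golden hamsters on 45% kCal HFD, dosed 100 mg/kg p.o. in 0.5% NaCMC for one week, 4 per group. Food intake and body weight recorded daily. At the end, animals were saline-perfused and liver and eWAT were excised and weighed. Paraffin sections stained with H&E and imaged at 20x.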

The species entered for data set [15] is Mus musculus. The experiment in a line: Activation of Wnt3a/beta-catenin in mouse 3T3L1 cells assessed as down-regulation of CDK2 expression at 20 uM after 16 to 24 hrs in presence of FH353 by Western blot analysis. The class given is cell-based. In short, it runs like this: as §2
A further data set concerns C3H 10T1/2. In words: Anti-adipogenic activity in mouse differentiated C3H10T1/2 cells assessed as reduction in lipid accumulation at 5 to 20 uM after 20 mins by Oil Red O staining based microscopic method. It is filed as functional, cell-based. Put shortly: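 C3H10T1/2 or hMSC adipocytes differentiated alongside 5, 10 or 20 µM compound in differentiation media, stained with Oil red O. Images taken by bright-field microscopy at 10x and 20x, representative of three independent experiments.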

For data set [16], the species on record is Mus musculus. The experiment in a line: Activation of Wnt3a/beta-catenin in mouse 3T3L1 cells assessed as down-regulation of PPARgamma expression at 20 uM after 2 to 6 days in presence of FH353 by Western blot analysis. The class given is cell-based.
Data set [17] concerns 3T3-L1. In words: Cytotoxicity against mouse 3T3L1 cells at 1 to 1000 uM after 24 hrs by MTT assay. It is filed as cell-based. The following applies: 3t3-l1, 24 h. In short, it runs like this:
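3T3-L1 cells seeded at 1×10^4 per well and grown 24 hr, then exposed to 1–1000 µM for 24 hr. Medium was replaced with MTT medium ([…]) for 3 hr and the formazan dissolved in DMSO. Absorbance read at 570 nm; three independent experiments, mean ± SD.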

Data set [18] deals with Syrian golden hamster. The experiment in a line: Induction of reverse cholestrol transport in high fat diet-induced dyslipidemia Syrian Golden hamster model assessed as reduction in adipocyte hypertrophy at 100 mg/kg, po administered for 1 week by H and E staining based assay. It is filed as functional, organism-based. As to conditions: Mesocricetus auratus. Put shortly:
as §3

SMILES strings stand for the structures. The source made the active and inactive calls. The calls are words filed in the database; no cut-off is given here.

Turning to `Cc1ccc(S(=O)(=O)N(Cc2cn(Cc3cccc(F)c3F)nn2)Cc2cn(S(=O)(=O)c3ccc(C)cc3)c3ccccc23)cc1`, the result with Syrian golden hamster [1], in the data set listed under Mus musculus [4], in the data set on 3T3-L1 [5], in the data set listed under Mus musculus [6], in the data set with Syrian golden hamster [7] and in the data set filed under Mus musculus [8] was Active. In addition, the outcome with Syrian golden hamster [9], in the data set on 3T3-L1 [11], in the data set with Syrian golden hamster [12], in the data set on Syrian golden hamster [13], with Syrian golden hamster [14] and in the data set with C3H 10T1/2 was Active. Moreover, the result with Syrian golden hamster [18] was Active. Besides, the outcome in the data set filed under Mus musculus [2], in the data set filed under Mus musculus [3], in the data set listed under Mus musculus [10], in the data set listed under Mus musculus [15] and in the data set filed under Mus musculus [16] was inactive. Besides, in the data set on 3T3-L1 [17], the Activity entry was “Non-Toxic”.
